Results taken from ChEMBL document CHEMBL1150247, “Structural determinants for affinity enhancement of a dual antagonist peptide entry inhibitor of human immunodeficiency virus type-1” (J Med Chem, 2008).
pIC50, pKd: −log10 of the molar value.

Legend:
[1] = Binding affinity to immobilized HIV1 YU2 gp120 by surface plasmon resonance method; set-up: species or system Human immunodeficiency virus 1
Summary of the method: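 YU2 gp120 (Drosophila S2-expressed, F105-affinity purified) amine-coupled to CM5 chip (~4000 RU); peptides in PBS injected at 15 μL/min, 5 min association, 5 min dissociation. Buffer and anti-IL5Rα 2B6R control-surface responses subtracted; kinetic constants fitted in BIAevaluation.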

[2] = Inhibition of HIV1 YU2 gp120 binding to immobilized CD4 by surface plasmon resonance method; set-up: species or system Human immunodeficiency virus 1
[3] = Cytotoxicity against CCR5 expressing human P4 cells after 2 hrs by MTT assay; type: cell-based; settings: p4, 2 h
Summary of the method: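 P4-CCR5 cells seeded 4×10^4/well ~18 h ahead, exposed 2 h to varying peptide concentrations, washed, then viability by MTT; triplicate in two independent assays.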

[4] = Inhibition of HIV1 YU2 gp120 binding to immobilized CD4 binding site specific b6 monoclonal antibody by surface plasmon resonance method; set-up: species or system Human immunodeficiency virus 1
[5] = tested on: Human immunodeficiency virus 1; experiment: Antiviral activity against HIV1 BaL in CCR5 expressing P4 cells after 2 hrs; type: functional, organism-based; settings: Human immunodeficiency virus 1, BaL, P4, 2 h
Summary of the method: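 P4-CCR5 cells (DMEM, 10% FBS, puromycin) seeded 1.2×10^4/well ~18 h ahead; exposed 2 h to HIV-1 BaL plus peptide, washed, cultured 46 more h; infection read by β-galactosidase reporter assay. Infectivity relative to mock-treated infected cells; IC50 from sigmoidal dose-response fit; two independent experiments combined.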

[6] = Inhibition of HIV1 YU2 gp120 binding to immobilized CD4 binding site specific F105 monoclonal antibody by surface plasmon resonance method; set-up: species or system Human immunodeficiency virus 1
[7] = Inhibition of HIV1 YU2 gp120 binding to immobilized CD4 induced 17b monoclonal antibody by surface plasmon resonance method; set-up: species or system Human immunodeficiency virus 1
[8] = Inhibition of HIV1 YU2 gp120 binding to immobilized CD4 binding site specific immunoglobulin G b12 monoclonal antibody by surface plasmon resonance method; set-up: species or system Human immunodeficiency virus 1

CC[C@H](C)[C@H](NC(=O)[C@@H](N)CCCNC(=N)N)C(=O)N[C@@H](CC(N)=O)C(=O)N[C@@H](CC(N)=O)C(=O)N[C@H](C(=O)N1C[C@@H](n2cc(-c3ccccc3N)nn2)C[C@H]1C(=O)N[C@@H](Cc1c[nH]c2ccccc12)C(=O)N[C@@H](CO)C(=O)N[C@@H](CCC(=O)O)C(=O)N[C@@H](C)C(=O)N[C@@H](CCSC)C(=O)N[C@@H](CCSC)C(=O)O)[C@@H](C)CC
pKd [1]: 4.60

CC[C@H](C)[C@H](NC(=O)[C@@H](N)CCCNC(=N)N)C(=O)N[C@@H](CC(N)=O)C(=O)N[C@@H](CC(N)=O)C(=O)N[C@H](C(=O)N1C[C@@H](n2cc(-c3ccccc3C)nn2)C[C@H]1C(=O)N[C@@H](Cc1c[nH]c2ccccc12)C(=O)N[C@@H](CO)C(=O)N[C@@H](CCC(=O)O)C(=O)N[C@@H](C)C(=O)N[C@@H](CCSC)C(=O)N[C@@H](CCSC)C(=O)O)[C@@H](C)CC
pKd [1]: 6.89

CC[C@H](C)[C@H](NC(=O)[C@@H](N)CCCNC(=N)N)C(=O)N[C@@H](CC(N)=O)C(=O)N[C@@H](CC(N)=O)C(=O)N[C@H](C(=O)N1C[C@@H](n2cc(CSc3ccccc3)nn2)C[C@H]1C(=O)N[C@@H](Cc1c[nH]c2ccccc12)C(=O)N[C@@H](CO)C(=O)N[C@@H](CCC(=O)O)C(=O)N[C@@H](C)C(=O)N[C@@H](CCSC)C(=O)N[C@@H](CCSC)C(=O)O)[C@@H](C)CC
pKd [1]: 6.94

CCc1ccc(-c2cn([C@H]3C[C@@H](C(=O)N[C@@H](Cc4c[nH]c5ccccc45)C(=O)N[C@@H](CO)C(=O)N[C@@H](CCC(=O)O)C(=O)N[C@@H](C)C(=O)N[C@@H](CCSC)C(=O)N[C@@H](CCSC)C(=O)O)N(C(=O)[C@@H](NC(=O)[C@H](CC(N)=O)NC(=O)[C@H](CC(N)=O)NC(=O)[C@@H](NC(=O)[C@@H](N)CCCNC(=N)N)[C@@H](C)CC)[C@@H](C)CC)C3)nn2)cc1
pIC50 [2]: 6.84 | Activity [3]: Non-toxic | pIC50 [4]: 6.63 | pIC50 [5]: 6.38 | pKd [1]: 8.05 | pIC50 [6]: 6.86 | pIC50 [7]: 6.75 | pIC50 [8]: 6.72

CC[C@H](C)[C@H](NC(=O)[C@@H](N)CCCNC(=N)N)C(=O)N[C@@H](CC(N)=O)C(=O)N[C@@H](CC(N)=O)C(=O)N[C@H](C(=O)N1C[C@@H](n2cc(-c3ccc(CCc4ccccc4)cc3)nn2)C[C@H]1C(=O)N[C@@H](Cc1c[nH]c2ccccc12)C(=O)N[C@@H](CO)C(=O)N[C@@H](CCC(=O)O)C(=O)N[C@@H](C)C(=O)N[C@@H](CCSC)C(=O)N[C@@H](CCSC)C(=O)O)[C@@H](C)CC
pIC50 [2]: 7.00 | Activity [3]: Non-toxic | pIC50 [4]: 7.07 | pIC50 [5]: 3.21 | pIC50 [6]: 7.64 | pIC50 [7]: 6.89 | pIC50 [8]: 7.19

CC[C@H](C)[C@H](NC(=O)[C@@H](N)CCCNC(=N)N)C(=O)N[C@@H](CC(N)=O)C(=O)N[C@@H](CC(N)=O)C(=O)N[C@H](C(=O)N1C[C@@H](n2cc(-c3ccccc3OC)nn2)C[C@H]1C(=O)N[C@@H](Cc1c[nH]c2ccccc12)C(=O)N[C@@H](CO)C(=O)N[C@@H](CCC(=O)O)C(=O)N[C@@H](C)C(=O)N[C@@H](CCSC)C(=O)N[C@@H](CCSC)C(=O)O)[C@@H](C)CC
pKd [1]: 4.85

CC[C@H](C)[C@H](NC(=O)[C@@H](N)CCCNC(=N)N)C(=O)N[C@@H](CC(N)=O)C(=O)N[C@@H](CC(N)=O)C(=O)N[C@H](C(=O)N1C[C@@H](n2cc(-c3cccc(C)c3)nn2)C[C@H]1C(=O)N[C@@H](Cc1c[nH]c2ccccc12)C(=O)N[C@@H](CO)C(=O)N[C@@H](CCC(=O)O)C(=O)N[C@@H](C)C(=O)N[C@@H](CCSC)C(=O)N[C@@H](CCSC)C(=O)O)[C@@H](C)CC
pKd [1]: 7.08

CC[C@H](C)[C@H](NC(=O)[C@@H](N)CCCNC(=N)N)C(=O)N[C@@H](CC(N)=O)C(=O)N[C@@H](CC(N)=O)C(=O)N[C@H](C(=O)N1C[C@@H](n2cc(-c3ccc(OC)cc3)nn2)C[C@H]1C(=O)N[C@@H](Cc1c[nH]c2ccccc12)C(=O)N[C@@H](CO)C(=O)N[C@@H](CCC(=O)O)C(=O)N[C@@H](C)C(=O)N[C@@H](CCSC)C(=O)N[C@@H](CCSC)C(=O)O)[C@@H](C)CC
pKd [1]: 6.81

CC[C@H](C)[C@H](NC(=O)[C@@H](N)CCCNC(=N)N)C(=O)N[C@@H](CC(N)=O)C(=O)N[C@@H](CC(N)=O)C(=O)N[C@H](C(=O)N1C[C@@H](n2cc(Cn3nnc4ccccc43)nn2)C[C@H]1C(=O)N[C@@H](Cc1c[nH]c2ccccc12)C(=O)N[C@@H](CO)C(=O)N[C@@H](CCC(=O)O)C(=O)N[C@@H](C)C(=O)N[C@@H](CCSC)C(=O)N[C@@H](CCSC)C(=O)O)[C@@H](C)CC
pKd [1]: 6.41

CC[C@H](C)[C@H](NC(=O)[C@@H](N)CCCNC(=N)N)C(=O)N[C@@H](CC(N)=O)C(=O)N[C@@H](CC(N)=O)C(=O)N[C@H](C(=O)N1C[C@@H](n2cc(-c3ccc(C)cc3)nn2)C[C@H]1C(=O)N[C@@H](Cc1c[nH]c2ccccc12)C(=O)N[C@@H](CO)C(=O)N[C@@H](CCC(=O)O)C(=O)N[C@@H](C)C(=O)N[C@@H](CCSC)C(=O)N[C@@H](CCSC)C(=O)O)[C@@H](C)CC
pIC50 [2]: 7.17 | Activity [3]: Non-toxic | pIC50 [4]: 6.87 | pIC50 [5]: 6.81 | pKd [1]: 7.92 | pIC50 [6]: 7.12 | pIC50 [7]: 7.03 | pIC50 [8]: 6.93

CC[C@H](C)[C@H](NC(=O)[C@@H](N)CCCNC(=N)N)C(=O)N[C@@H](CC(N)=O)C(=O)N[C@@H](CC(N)=O)C(=O)N[C@H](C(=O)N1C[C@@H](n2cc(C3=CCCCC3)nn2)C[C@H]1C(=O)N[C@@H](Cc1c[nH]c2ccccc12)C(=O)N[C@@H](CO)C(=O)N[C@@H](CCC(=O)O)C(=O)N[C@@H](C)C(=O)N[C@@H](CCSC)C(=O)N[C@@H](CCSC)C(=O)O)[C@@H](C)CC
pKd [1]: 7.01

CC[C@H](C)[C@H](NC(=O)[C@@H](N)CCCNC(=N)N)C(=O)N[C@@H](CC(N)=O)C(=O)N[C@@H](CC(N)=O)C(=O)N[C@H](C(=O)N1C[C@@H](n2cc(-c3cc(C)ccc3C)nn2)C[C@H]1C(=O)N[C@@H](Cc1c[nH]c2ccccc12)C(=O)N[C@@H](CO)C(=O)N[C@@H](CCC(=O)O)C(=O)N[C@@H](C)C(=O)N[C@@H](CCSC)C(=O)N[C@@H](CCSC)C(=O)O)[C@@H](C)CC
pKd [1]: 6.13

CC[C@H](C)[C@H](NC(=O)[C@@H](N)CCCNC(=N)N)C(=O)N[C@@H](CC(N)=O)C(=O)N[C@@H](CC(N)=O)C(=O)N[C@H](C(=O)N1C[C@@H](n2cc(-c3cc(C)c(C)cc3C)nn2)C[C@H]1C(=O)N[C@@H](Cc1c[nH]c2ccccc12)C(=O)N[C@@H](CO)C(=O)N[C@@H](CCC(=O)O)C(=O)N[C@@H](C)C(=O)N[C@@H](CCSC)C(=O)N[C@@H](CCSC)C(=O)O)[C@@H](C)CC
pKd [1]: 6.80

CC[C@H](C)[C@H](NC(=O)[C@@H](N)CCCNC(=N)N)C(=O)N[C@@H](CC(N)=O)C(=O)N[C@@H](CC(N)=O)C(=O)N[C@H](C(=O)N1C[C@@H](n2cc(-c3ccccc3CO)nn2)C[C@H]1C(=O)N[C@@H](Cc1c[nH]c2ccccc12)C(=O)N[C@@H](CO)C(=O)N[C@@H](CCC(=O)O)C(=O)N[C@@H](C)C(=O)N[C@@H](CCSC)C(=O)N[C@@H](CCSC)C(=O)O)[C@@H](C)CC
pKd [1]: 5.71

CC[C@H](C)[C@H](NC(=O)[C@@H](N)CCCNC(=N)N)C(=O)N[C@@H](CC(N)=O)C(=O)N[C@@H](CC(N)=O)C(=O)N[C@H](C(=O)N1C[C@@H](n2cc(-c3ccc(F)cc3)nn2)C[C@H]1C(=O)N[C@@H](Cc1c[nH]c2ccccc12)C(=O)N[C@@H](CO)C(=O)N[C@@H](CCC(=O)O)C(=O)N[C@@H](C)C(=O)N[C@@H](CCSC)C(=O)N[C@@H](CCSC)C(=O)O)[C@@H](C)CC
pKd [1]: 7.04

CC[C@H](C)[C@H](NC(=O)[C@@H](N)CCCNC(=N)N)C(=O)N[C@@H](CC(N)=O)C(=O)N[C@@H](CC(N)=O)C(=O)N[C@H](C(=O)N1C[C@H](n2cc(-c3ccccc3)nn2)C[C@H]1C(=O)N[C@@H](Cc1c[nH]c2ccccc12)C(=O)N[C@@H](CO)C(=O)N[C@@H](CCC(=O)O)C(=O)N[C@@H](C)C(=O)N[C@@H](CCSC)C(=O)N[C@@H](CCSC)C(=O)O)[C@@H](C)CC
pKd [1]: 5.57

CC[C@H](C)[C@H](NC(=O)[C@@H](N)CCCNC(=N)N)C(=O)N[C@@H](CC(N)=O)C(=O)N[C@@H](CC(N)=O)C(=O)N[C@H](C(=O)N1C[C@@H](n2cc(-c3ccc(N)cc3)nn2)C[C@H]1C(=O)N[C@@H](Cc1c[nH]c2ccccc12)C(=O)N[C@@H](CO)C(=O)N[C@@H](CCC(=O)O)C(=O)N[C@@H](C)C(=O)N[C@@H](CCSC)C(=O)N[C@@H](CCSC)C(=O)O)[C@@H](C)CC
pKd [1]: 6.36

CC[C@H](C)[C@H](NC(=O)[C@@H](N)CCCNC(=N)N)C(=O)N[C@@H](CC(N)=O)C(=O)N[C@@H](CC(N)=O)C(=O)N[C@H](C(=O)N1C[C@@H](n2cc(-c3cccc4ccccc34)nn2)C[C@H]1C(=O)N[C@@H](Cc1c[nH]c2ccccc12)C(=O)N[C@@H](CO)C(=O)N[C@@H](CCC(=O)O)C(=O)N[C@@H](C)C(=O)N[C@@H](CCSC)C(=O)N[C@@H](CCSC)C(=O)O)[C@@H](C)CC
pKd [1]: 7.27

CC[C@H](C)[C@H](NC(=O)[C@@H](N)CCCNC(=N)N)C(=O)N[C@@H](CC(N)=O)C(=O)N[C@@H](CC(N)=O)C(=O)N[C@H](C(=O)N1C[C@@H](n2cc(-c3ccc(F)c(C)c3)nn2)C[C@H]1C(=O)N[C@@H](Cc1c[nH]c2ccccc12)C(=O)N[C@@H](CO)C(=O)N[C@@H](CCC(=O)O)C(=O)N[C@@H](C)C(=O)N[C@@H](CCSC)C(=O)N[C@@H](CCSC)C(=O)O)[C@@H](C)CC
pKd [1]: 7.42
